Data as given in ChEMBL document CHEMBL3872285, “Discovery of a Potent, Selective, and Orally Available PI3Kδ Inhibitor for the Treatment of Inflammatory Diseases” (ACS Med Chem Lett, 2017).

Key:
[1] = AUC in Beagle dog at 1 mg/kg, iv through bolus administration; type: ADME, organism-based, Canis lupus familiaris; conditions: in vivo
[2] = AUC in Wistar rat at 1 mg/kg, iv; type: ADME, organism-based; conditions: in vivo
Summary of the method: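 Wistar rats received a single 1 mg/kg intravenous dose. Plasma samples were collected and AUC was calculated from them, along with half-life, clearance and steady-state volume of distribution. Values are means of two animals (n=2).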

[3] = Oral bioavailability in Wistar rat at 1 mg/kg administered via gavage; type: ADME, organism-based; conditions: in vivo
[4] = Half life in Wistar rat at 1 mg/kg, iv; type: ADME, organism-based; conditions: in vivo
[5] = Drug metabolism in human liver microsomes assessed as disappearance of parent compound at 5 uM after 30 mins in presence of NADPH by UPLC-MS/MS analysis
[6] = Clearance in Wistar rat at 1 mg/kg, iv; conditions: in vivo
[7] = Protein binding in rat plasma at 1 uM by LC-MS/MS analysis; type: ADME, cell-free; conditions: read-out: PPB
[8] = target: T1, Cytochrome P450 1A2 (Homo sapiens, UniProt P05177); assay: Inhibition of CYP1A2 in human liver microsomes assessed as reduction in Ethoxyresorufin O-deethylation at 1 to 25 uM by UPLC-MS/MS analysis; type: ADME
T1 sequence (P05177 whole entry): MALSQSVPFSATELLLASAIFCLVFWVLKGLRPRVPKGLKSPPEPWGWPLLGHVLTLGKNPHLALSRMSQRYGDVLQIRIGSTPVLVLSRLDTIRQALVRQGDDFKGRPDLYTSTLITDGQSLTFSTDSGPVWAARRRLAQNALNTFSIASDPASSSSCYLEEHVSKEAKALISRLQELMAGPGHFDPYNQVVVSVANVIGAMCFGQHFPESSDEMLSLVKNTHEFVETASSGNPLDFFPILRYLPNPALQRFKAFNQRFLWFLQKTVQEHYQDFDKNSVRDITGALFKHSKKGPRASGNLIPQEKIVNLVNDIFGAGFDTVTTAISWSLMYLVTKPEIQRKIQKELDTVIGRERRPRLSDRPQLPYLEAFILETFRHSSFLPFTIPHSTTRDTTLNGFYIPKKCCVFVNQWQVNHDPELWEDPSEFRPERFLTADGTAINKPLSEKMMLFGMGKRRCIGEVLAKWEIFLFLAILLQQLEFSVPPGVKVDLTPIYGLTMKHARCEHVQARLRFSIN

[9] = Protein binding in mouse plasma at 1uM by LC-MS/MS analysis; type: ADME, cell-free; conditions: read-out: PPB
[10] = test system: Rattus norvegicus; assay: Anti-inflammatory activity in Brown Norway rat assessed as reduction in OVA-induced eosinophil infilteration to bronchoalveolar lavage administered orally bid 1 hr prior to OVA challenge on day 14 and 6 hrs post OVA challenge on day 21 measured 24 hrs post last OVA challenge by microscopic method; type: functional
[11] = Apparent volume of distribution in Wistar rat at 1 mg/kg, iv; type: ADME, organism-based; conditions: in vivo, read-out: Vz
[12] = Stability in human plasma at 5 uM up to 24 hrs by UPLC-MS/MS analysis; type: ADME, cell-free; conditions: read-out: Stability
Summary of the method: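 Compound incubated at 2 µg/ml in plasma (sodium heparin anticoagulant) at 37 °C for 24 h; percent remaining reported.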

[13] = target: Cytochrome P450 2C19 (Homo sapiens, UniProt P33261); assay: Inhibition of CYP2C19 in human liver microsomes assessed as reduction in S-mephenytoin-4-hydroxylation at 1 to 25 uM by UPLC-MS/MS analysis; type: ADME
[14] = Oral bioavailability in Beagle dog at 1 mg/kg administered via gavage; type: ADME, organism-based, Canis lupus familiaris; conditions: in vivo
[15] = Apparent permeability of compound at 20 uM after 5 hrs by PAMPA; type: ADME
[16] = target: PI3-kinase p110-delta/p85-alpha (Homo sapiens, UniProt O00329); assay: Inhibition of full length recombinant human N-terminal His6-tagged PI3K p110delta/human p85alpha expressed in baculovirus infected sf21 cells using PIP2 as substrate preincubated for 30 mins followed by substrate addition by HTRF assay
[17] = Protein binding in dog plasma at 1 uM by LC-MS/MS analysis; type: ADME, cell-free, Canis lupus familiaris; conditions: read-out: PPB
[18] = target: PI3K p110 beta/p85 alpha (Homo sapiens, UniProt P42338); assay: Inhibition of full length recombinant human N-terminal […]-tagged PI3K p110beta/full length human p85alpha expressed in baculovirus infected Sf21 insect cells using PIP2 as substrate preincubated for 30 mins followed by substrate addition by HTRF assay
Summary of the method: (§1)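 Recombinant human class I PI3K isoform, HTRF readout. ATP held at the Km of the enzyme. Compound preincubated with enzyme for 30 min. PIP3 product detected by its displacement of biotin-PIP3 from an energy-transfer complex.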

[19] = target: Cytochrome P450 2D6 (Homo sapiens, UniProt P10635); assay: Inhibition of CYP2D6 in human liver microsomes assessed as reduction in dextromethorphan O-demethylation at 1 to 25 uM by UPLC-MS/MS analysis; type: ADME
[20] = test system: Rattus norvegicus; assay: In vivo inhibition of PI3Kdelta in Wistar rat assessed as reduction in ConA-induced increase in plasma IL2 production administered through oral gavage 1 hr prior to ConA measured 90 mins post ConA challenge by ELISA; type: functional; conditions: read-out: ID50 (the source's name)
[21] = Protein binding in human plasma at 1 uM by LC-MS/MS analysis; type: ADME, cell-free; conditions: read-out: PPB
Summary of the method: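 Binding measured by equilibrium dialysis at 37 °C, compound at 1 µM in human plasma; percent bound reported as mean.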

[22] = target: PI3-kinase p110-alpha/p85-alpha (Homo sapiens, UniProt P42336); assay: Inhibition of full length recombinant human N-terminal His6-tagged PI3K p110alpha/human p85alpha expressed in baculovirus infected Sf21 insect cells using PIP2 as substrate preincubated for 30 mins followed by substrate addition by HTRF assay; summary of the method: as §1
[23] = target: Cytochrome P450 3A4 (Homo sapiens, UniProt P08684); assay: Inhibition of CYP3A4 in human liver microsomes assessed as reduction in testosterone 6beta-hydroxylation at 1 to 25 uM by UPLC-MS/MS analysis; type: ADME
[24] = Half life in Beagle dog at 1 mg/kg, iv through bolus administration; type: ADME, organism-based, Canis lupus familiaris; conditions: in vivo
[25] = Drug metabolism in rat liver microsomes assessed as disappearance of parent compound at 5 uM after 30 mins in presence of NADPH by UPLC-MS/MS analysis
[26] = Clearance in Beagle dog at 1 mg/kg, iv through bolus administration; conditions: in vivo
[27] = Apparent volume of distribution in Beagle dog at 1 mg/kg, iv through bolus administration; type: ADME, organism-based, Canis lupus familiaris; conditions: in vivo, read-out: Vz
[28] = target: Cytochrome P450 2C9 (Homo sapiens, UniProt P11712); assay: Inhibition of CYP2C9 in human liver microsomes assessed as reduction in diclofenac 4-hydroxylation at 1 to 25 uM by UPLC-MS/MS analysis; type: ADME
Cytochrome P450 2C9, sequence (P11712 whole entry): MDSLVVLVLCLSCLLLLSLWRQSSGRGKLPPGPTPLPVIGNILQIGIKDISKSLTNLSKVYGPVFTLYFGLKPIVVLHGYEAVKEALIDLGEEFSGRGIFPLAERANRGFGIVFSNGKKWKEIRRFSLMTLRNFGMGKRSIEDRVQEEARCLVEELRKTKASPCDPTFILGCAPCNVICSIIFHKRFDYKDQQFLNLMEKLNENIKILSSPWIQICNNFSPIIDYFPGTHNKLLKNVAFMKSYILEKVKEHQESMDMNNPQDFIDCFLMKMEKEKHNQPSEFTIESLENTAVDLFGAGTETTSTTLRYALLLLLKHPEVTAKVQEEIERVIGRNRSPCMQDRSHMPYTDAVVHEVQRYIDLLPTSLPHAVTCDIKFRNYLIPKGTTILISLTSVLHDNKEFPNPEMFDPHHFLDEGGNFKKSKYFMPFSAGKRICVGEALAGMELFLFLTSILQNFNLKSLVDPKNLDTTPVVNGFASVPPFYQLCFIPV

Cytochrome P450 2C19, sequence (P33261 whole entry): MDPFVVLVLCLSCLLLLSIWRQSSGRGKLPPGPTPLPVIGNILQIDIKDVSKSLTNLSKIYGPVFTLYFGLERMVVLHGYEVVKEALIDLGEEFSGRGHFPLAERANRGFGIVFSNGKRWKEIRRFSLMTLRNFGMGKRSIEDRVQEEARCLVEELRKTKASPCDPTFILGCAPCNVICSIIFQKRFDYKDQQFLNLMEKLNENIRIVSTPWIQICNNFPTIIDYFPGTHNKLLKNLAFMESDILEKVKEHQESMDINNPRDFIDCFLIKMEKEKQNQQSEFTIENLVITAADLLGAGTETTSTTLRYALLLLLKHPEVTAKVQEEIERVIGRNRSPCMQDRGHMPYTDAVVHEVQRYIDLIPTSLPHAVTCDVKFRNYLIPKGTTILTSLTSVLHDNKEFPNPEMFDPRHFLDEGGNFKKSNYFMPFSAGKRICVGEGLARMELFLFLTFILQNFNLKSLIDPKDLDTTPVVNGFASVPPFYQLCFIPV
Cytochrome P450 3A4, sequence (P08684 whole entry): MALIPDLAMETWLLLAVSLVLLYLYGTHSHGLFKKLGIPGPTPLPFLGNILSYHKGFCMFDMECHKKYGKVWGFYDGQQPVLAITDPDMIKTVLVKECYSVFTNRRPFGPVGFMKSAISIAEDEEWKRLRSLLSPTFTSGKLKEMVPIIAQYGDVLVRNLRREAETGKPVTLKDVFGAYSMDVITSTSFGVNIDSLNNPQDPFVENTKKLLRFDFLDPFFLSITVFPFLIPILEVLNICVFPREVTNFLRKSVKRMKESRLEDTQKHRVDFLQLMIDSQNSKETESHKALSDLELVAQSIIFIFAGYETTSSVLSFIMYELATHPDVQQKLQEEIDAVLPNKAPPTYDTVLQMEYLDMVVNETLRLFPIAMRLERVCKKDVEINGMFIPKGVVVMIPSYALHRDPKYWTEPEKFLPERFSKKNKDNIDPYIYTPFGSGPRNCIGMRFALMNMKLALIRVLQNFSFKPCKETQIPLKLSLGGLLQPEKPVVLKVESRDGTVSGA
Cytochrome P450 2D6, sequence (P10635 whole entry): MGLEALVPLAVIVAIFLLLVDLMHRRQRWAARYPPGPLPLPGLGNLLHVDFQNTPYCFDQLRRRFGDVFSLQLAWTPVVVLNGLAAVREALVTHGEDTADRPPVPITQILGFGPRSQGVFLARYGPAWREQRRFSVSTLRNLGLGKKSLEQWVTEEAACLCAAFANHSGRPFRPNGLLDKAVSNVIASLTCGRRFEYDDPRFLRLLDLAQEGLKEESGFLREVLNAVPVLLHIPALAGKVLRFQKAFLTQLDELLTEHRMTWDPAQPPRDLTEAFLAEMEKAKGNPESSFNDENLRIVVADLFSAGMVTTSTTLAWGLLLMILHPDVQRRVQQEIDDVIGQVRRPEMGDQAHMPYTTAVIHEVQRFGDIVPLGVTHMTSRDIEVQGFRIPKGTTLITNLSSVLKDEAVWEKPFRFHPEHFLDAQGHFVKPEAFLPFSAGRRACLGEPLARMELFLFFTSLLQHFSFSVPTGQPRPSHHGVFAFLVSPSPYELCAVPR
PI3-kinase p110-alpha/p85-alpha, sequence (P27986 whole entry): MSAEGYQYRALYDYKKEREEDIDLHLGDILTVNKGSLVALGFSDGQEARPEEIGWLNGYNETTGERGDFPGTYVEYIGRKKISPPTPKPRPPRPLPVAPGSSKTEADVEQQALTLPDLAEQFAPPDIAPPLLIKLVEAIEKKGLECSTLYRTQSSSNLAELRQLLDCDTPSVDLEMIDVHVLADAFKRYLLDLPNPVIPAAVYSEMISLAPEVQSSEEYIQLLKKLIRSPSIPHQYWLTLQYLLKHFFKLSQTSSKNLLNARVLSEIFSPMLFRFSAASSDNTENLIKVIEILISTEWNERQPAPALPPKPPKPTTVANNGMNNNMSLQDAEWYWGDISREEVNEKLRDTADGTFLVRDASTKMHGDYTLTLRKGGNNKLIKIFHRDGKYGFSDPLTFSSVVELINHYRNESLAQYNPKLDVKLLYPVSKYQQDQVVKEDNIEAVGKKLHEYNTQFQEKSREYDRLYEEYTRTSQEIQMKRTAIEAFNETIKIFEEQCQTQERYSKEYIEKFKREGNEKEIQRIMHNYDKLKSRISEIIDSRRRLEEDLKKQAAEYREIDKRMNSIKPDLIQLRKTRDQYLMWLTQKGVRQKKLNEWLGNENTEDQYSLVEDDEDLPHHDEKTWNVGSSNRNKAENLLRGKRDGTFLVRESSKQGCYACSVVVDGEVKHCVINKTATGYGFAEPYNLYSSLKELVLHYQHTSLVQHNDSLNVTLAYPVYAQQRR
PI3-kinase p110-alpha/p85-alpha, sequence (P42336 whole entry): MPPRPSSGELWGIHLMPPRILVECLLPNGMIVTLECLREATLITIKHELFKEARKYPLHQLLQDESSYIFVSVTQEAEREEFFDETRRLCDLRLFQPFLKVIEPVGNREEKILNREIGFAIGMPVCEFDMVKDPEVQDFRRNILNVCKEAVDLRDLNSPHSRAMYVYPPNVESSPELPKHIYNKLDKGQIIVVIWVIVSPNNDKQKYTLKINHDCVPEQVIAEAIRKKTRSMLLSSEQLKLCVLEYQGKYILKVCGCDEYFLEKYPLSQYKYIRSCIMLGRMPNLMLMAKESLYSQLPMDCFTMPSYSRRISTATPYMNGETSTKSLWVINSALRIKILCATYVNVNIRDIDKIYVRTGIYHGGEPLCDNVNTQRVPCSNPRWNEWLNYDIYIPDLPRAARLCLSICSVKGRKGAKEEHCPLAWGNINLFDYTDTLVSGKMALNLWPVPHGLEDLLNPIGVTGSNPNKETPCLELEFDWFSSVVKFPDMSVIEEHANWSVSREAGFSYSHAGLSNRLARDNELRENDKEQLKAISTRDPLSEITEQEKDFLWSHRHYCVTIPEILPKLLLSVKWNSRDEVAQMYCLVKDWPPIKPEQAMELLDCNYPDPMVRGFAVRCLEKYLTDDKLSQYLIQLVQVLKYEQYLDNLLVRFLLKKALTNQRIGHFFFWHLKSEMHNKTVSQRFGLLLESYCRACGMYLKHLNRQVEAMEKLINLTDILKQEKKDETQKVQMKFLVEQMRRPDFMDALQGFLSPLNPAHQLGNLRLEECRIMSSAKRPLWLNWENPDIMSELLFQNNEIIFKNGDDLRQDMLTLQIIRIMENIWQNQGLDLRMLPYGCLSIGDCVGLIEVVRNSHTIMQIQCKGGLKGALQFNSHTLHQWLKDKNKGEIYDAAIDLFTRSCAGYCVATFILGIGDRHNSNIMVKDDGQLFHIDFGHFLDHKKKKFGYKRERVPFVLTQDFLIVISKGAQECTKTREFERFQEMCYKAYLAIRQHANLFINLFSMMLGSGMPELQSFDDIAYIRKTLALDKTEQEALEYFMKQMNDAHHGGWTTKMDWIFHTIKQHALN
PI3K p110 beta/p85 alpha, sequence (P27986 whole entry, canonical isoform): as the sequence (P27986 whole entry) above
PI3K p110 beta/p85 alpha, sequence (P42338 whole entry, canonical isoform): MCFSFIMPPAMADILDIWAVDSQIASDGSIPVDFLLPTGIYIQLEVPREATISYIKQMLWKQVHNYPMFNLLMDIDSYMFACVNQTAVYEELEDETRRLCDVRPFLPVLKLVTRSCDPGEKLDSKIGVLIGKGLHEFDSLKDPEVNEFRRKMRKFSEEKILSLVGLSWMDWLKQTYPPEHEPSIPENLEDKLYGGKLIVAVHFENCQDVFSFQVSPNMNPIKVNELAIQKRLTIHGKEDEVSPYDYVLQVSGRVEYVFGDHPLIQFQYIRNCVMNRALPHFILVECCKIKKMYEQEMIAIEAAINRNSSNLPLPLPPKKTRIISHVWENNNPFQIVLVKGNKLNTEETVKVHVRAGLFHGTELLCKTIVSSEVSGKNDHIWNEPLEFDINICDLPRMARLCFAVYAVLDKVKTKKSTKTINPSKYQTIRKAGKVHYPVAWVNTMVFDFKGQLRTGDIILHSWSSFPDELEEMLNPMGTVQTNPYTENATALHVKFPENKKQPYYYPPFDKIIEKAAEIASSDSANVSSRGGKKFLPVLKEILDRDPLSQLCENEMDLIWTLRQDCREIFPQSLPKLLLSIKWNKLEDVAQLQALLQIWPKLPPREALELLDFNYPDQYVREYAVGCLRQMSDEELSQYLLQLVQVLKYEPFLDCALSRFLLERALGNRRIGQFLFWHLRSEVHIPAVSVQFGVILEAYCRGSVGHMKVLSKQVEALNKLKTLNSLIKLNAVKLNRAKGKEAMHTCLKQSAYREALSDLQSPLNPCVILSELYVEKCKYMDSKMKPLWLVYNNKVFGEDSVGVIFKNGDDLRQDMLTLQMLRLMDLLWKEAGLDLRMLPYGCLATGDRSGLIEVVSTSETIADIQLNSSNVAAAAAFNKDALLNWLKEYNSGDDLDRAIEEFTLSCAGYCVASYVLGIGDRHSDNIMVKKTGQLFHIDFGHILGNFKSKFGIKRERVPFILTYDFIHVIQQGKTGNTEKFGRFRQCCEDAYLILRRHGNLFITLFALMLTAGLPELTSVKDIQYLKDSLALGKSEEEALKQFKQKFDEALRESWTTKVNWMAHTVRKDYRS

What does the source list for `C[C@H](Nc1ncnc(N)c1C#N)c1nn2ccc(C#N)c2c(=O)n1-c1ccccc1`?
AUC [1]: 9440 ng·h/mL; AUC [2]: 1730 ng·h/mL; bioavailability [3]: 101%; half-life [4]: 3.1 h; metabolised at 0.5 h, 5 µM [5]: 16%; clearance [6]: 9.6 mL/min/kg; fraction unbound at 1 µM [7]: 0.35 to 0.4; IC50 [8]: > 25 µM; fraction unbound at 1 µM [9]: 0.35 to 0.4; Activity [10]: Dose-dependent effect; ED50 ([10]; po, read-out: ID50 (the source's name)): 0.16 mg/kg; Vd [11]: 2.6 L/kg; remaining at 24 h, 5 µM [12]: 100%; IC50 [13]: > 25 µM; bioavailability [14]: 98%; Papp at 5 h, 20 µM [15]: 2.8 ×10⁻⁶ cm/s; IC50 [16]: 0.0026 µM; fraction unbound at 1 µM [17]: 0.35 to 0.4; IC50 [18]: 0.094 µM; IC50 [19]: > 25 µM; ED50 [20]: 0.13 mg/kg; fraction unbound at 1 µM [21]: 0.046 to 0.05; IC50 [22]: 8.2 µM; IC50 [23]: > 25 µM; half-life [24]: 10.2 h; metabolised at 0.5 h, 5 µM [25]: 20%; clearance [26]: 1.4 mL/min/kg; Vd [27]: 1.2 L/kg; IC50 [28]: > 25 µM
